Source: PubChem BioAssay (several laboratories)
A selection: hits, their analogues and other compounds. The true share with any hit is near 2.3%.
ABCG2 block – human ABCG2 inhibition, ABCB1 as counter-screen; Q9UNQ0; IgMXP3 cells, JC-1 efflux, flow cytometry; inhibition, % at 6.6 µM; hit rate 0.1% among 190,000; AID 1325;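 active = inhibition above 80%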;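 note: 0% = DMSO and 100% = nicardipine control wells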
Target sequence (Q9UNQ0 whole entry, looked up): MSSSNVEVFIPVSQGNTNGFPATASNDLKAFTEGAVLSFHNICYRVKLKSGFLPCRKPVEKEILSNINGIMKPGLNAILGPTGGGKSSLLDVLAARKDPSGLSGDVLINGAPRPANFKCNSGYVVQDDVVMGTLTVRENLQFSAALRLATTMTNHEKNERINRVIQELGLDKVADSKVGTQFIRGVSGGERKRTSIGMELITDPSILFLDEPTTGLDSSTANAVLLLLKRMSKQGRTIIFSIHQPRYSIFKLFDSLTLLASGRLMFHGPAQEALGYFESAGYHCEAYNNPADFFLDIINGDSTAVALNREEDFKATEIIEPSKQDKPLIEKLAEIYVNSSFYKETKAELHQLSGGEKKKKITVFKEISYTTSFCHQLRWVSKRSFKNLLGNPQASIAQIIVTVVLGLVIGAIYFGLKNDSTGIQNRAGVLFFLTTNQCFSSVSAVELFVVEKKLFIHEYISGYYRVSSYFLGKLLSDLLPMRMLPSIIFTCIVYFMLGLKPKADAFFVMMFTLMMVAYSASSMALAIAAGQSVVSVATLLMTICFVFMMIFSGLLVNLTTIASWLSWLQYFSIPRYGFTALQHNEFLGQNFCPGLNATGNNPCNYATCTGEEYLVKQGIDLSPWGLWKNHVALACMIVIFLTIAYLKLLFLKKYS
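Test system: IgMXP3 (ABCG2) plus far-red-tagged CCRF-Adr (ABCB1) cells. Reagent: JC-1 dye as substrate. Timing: 10 min exposure at 25 °C with rotation, no wash. Measured by: flow cytometric JC-1 green MFI at 530 nm. Read-out: percent efflux inhibition, scaled nicardipine 100% to DMSO 0%. Control set: nicardipine and DMSO wells.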
RAM network inh – inhibitors of the yeast RAM network | S. cerevisiae dse1pr::URA3 reporter, 5-FOA growth OD615, 2 d; analog-sensitive cbk1-as2 kinase mutant strain | inhibition, % at 50 µM | hit rate 1.8% among 190,000;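 active = inhibition above a set limit, 3 SD over mean compound inhibition, cut at about 8.4% in these data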;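 note: 0% = DMSO-only wells with no growth and 100% = 10 µM 1-NA-PP1 full growth; inhibition rescues growth on 5-FOA so higher OD means more RAM inhibition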
ABCB1 inh – inhibitors of human ABCB1 transporter, ABCG2 counter-screen. inhibition, % at 6.6 µM. P08183. CCRF-Adr cells, JC-1 efflux, flow cytometry. AID 1326. hit rate 0.067% among 190,000; in the data active = inhibition above about 40%;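 note: 0% = vehicle and 100% = reference inhibitor; higher value means more JC-1 retained so stronger ABCB1 efflux block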
Arbovirus inh – antivirals against arbovirus infection; arbovirus infection cell-based antiviral screen; inhibition, % at 10 µM; hit rate 0.37% among 200,000; in the data active = inhibition above about 30%
The depositor's hits bear a star.

SMILES | ABCG2 block | RAM network inh | ABCB1 inh | Arbovirus inh
CCC(c1nnnn1CCOC)N1CCN(C(=O)c2ccco2)CC1 (stereo not drawn) | 2 | 0 | 0 | 13
CCN(CC)S(=O)(=O)c1ccc(/C=C/C(=O)N(c2ccccn2)C2CCCCC2)cc1 | 17 | 4 | 3 | -2
O=S(=O)(NCCSc1ccc(Cl)cc1)c1ccc2c(c1)OCCO2 | 0 | 7 | 0 | -30
COC(=O)c1sc2nc(SCC(=O)N(C)c3ccccc3)n(N)c(=O)c2c1C | 5 | 3 | 1 | -13
CCOC(=O)C1=C(CC)Nc2ccccc2N/C1=N\S(=O)(=O)c1ccc(C(=O)OCC)cc1 | 6 | 9.3* | 1 | 21
CNC(=S)N(CCc1c(C)[nH]c2ccc(Cl)cc12)Cc1cccs1 | 17 | 6 | 0 | -29
CCOc1ccc2nc(NC(=O)Nc3cccs3)sc2c1 | 5 | 1 | -1 | 36*
Cc1ccccc1-n1c(SC(C)C(N)=O)nnc1-c1cccnc1 (stereo not drawn) | 3 | 0 | 0 | 0
O=C(O)CCc1ccc(-c2cccs2)n1CCC(=O)O | -1 | 0 | 0 | 14
COc1ccc(CCNC(=O)c2c(O)c3cccc4c3n(c2=O)CC4)cc1 | 3 | 8.5* | 1 | 13
Cc1ccccc1OCCNC(=O)CNC(=O)c1ccccc1O | 5 | 1 | 0 | 1
CC1CCN(c2oc(Cc3cccc4ccccc34)nc2C#N)CC1 | 3 | 10* | 1 | -4
COc1cc(-c2nnc(COc3ccc4ccccc4c3)o2)cc(OC)c1OC | 33 | 9.4* | 1 | 15
O=C(Nc1sc2c(c1C(=O)O)CCC2)c1ccco1 | 1 | 5 | 0 | 10
CC(C)(C)n1nnnc1C(c1cccs1)N(Cc1ccccc1)Cc1ccco1 (stereo not drawn) | 0 | 9.6* | 0 | -12
CCOC(=O)c1nnc(-c2ccccc2)nc1NCc1ccc(Cl)cc1 | 20 | 10* | 2 | -8
COc1cc([N+](=O)[O-])ccc1NC(=O)CCCOc1ccccc1 | 1 | 2 | 0 | 9
Cc1ccc(S(=O)(=O)N(CC(=O)Nc2ccccc2C(=O)O)c2ccccc2)cc1 | 0 | 8.7* | 0 | 0
Cc1cccn2c(=O)c(C=NCCO)c(Nc3ccc(Cl)cc3)nc12 | 1 | 8.9* | 0 | -11
Cc1ccc(-c2nn(-c3ccccc3)cc2C(=O)Nc2ccc(C(=O)O)cc2)cc1 | -2 | 9.6* | -1 | -2
CCC(=O)c1ccc(Oc2ccc(C(=O)c3ccc(C)cc3)cc2[N+](=O)[O-])cc1 | 24 | 11* | 18 | -31
CC1=C(C#N)C(/C=N/OCc2ccc(F)cc2Cl)CC(=O)N1 (stereo not drawn) | 1 | 2 | 0 | 0
O=C(Cc1ccccc1)NCCSCc1ccc(Cl)cc1 | 6 | 0 | 0 | 0
O=[N+]([O-])c1cccc2ccc(/C=C/c3ccc(C(F)(F)F)cc3)nc12 | 0 | 10* | 0 | 28
O=C1/C(=C/c2cccnc2)SC(=S)N1C1CCS(=O)(=O)C1 (stereo not drawn) | 2 | 2 | 0 | 3
SMILES | ABCG2 block | RAM network inh | ABCB1 inh | Arbovirus inh
O=C(O)c1cccc(-n2cccc2/C=C2/NC(=O)N(c3ccc(Cl)cc3)C2=O)c1 | -2 | 0 | -1 | 32*
Cc1ccc(-c2csc3nnc(SCC(=O)NCc4ccc5c(c4)OCO5)n23)cc1 | -3 | 1 | -4 | 5
CCOc1ccc2nc(NC(=O)C3CCN(S(=O)(=O)c4cnc[nH]4)CC3)sc2c1 | -1 | 7 | 0 | 30*
CC(=O)Nc1ccc(S(=O)(=O)N(c2cccnc2)S(=O)(=O)c2ccc(NC(C)=O)cc2)cc1 | 2 | 10.0* | 1 | 3
CCCn1c(SCC(=O)Nc2nc(-c3ccc(OC)cc3)cs2)nc2c1c(=O)n(C)c(=O)n2C | 28 | 4 | 2 | -14
CC(C)c1cc(C(=O)Nc2cc(Br)ccc2O)no1 | 0 | 3 | 0 | 21
COc1cccc(Oc2cnc(N)nc2-c2ccc(OC)cc2O)c1 | 2 | 10* | 1 | -20
COCCNC(=O)CSc1nnc(-c2ccccc2F)n1Cc1ccccc1 | 1 | -1 | 0 | 11
CC1=CC(C2CC(=O)N(c3ccc(C)cc3)C2=O)CC2C(=O)N(c3ccc(C)cc3)C(=O)C12 (stereo not drawn) | 2 | 6 | 1 | 7
COc1ccc(/C=C2\CCCC(C(=O)C(F)(F)F)=C2O)cc1 | 0 | 10.0* | 0 | 7
COC(=O)CSc1nc(-c2ccccc2)c2c(c1C#N)CCCC2 | 2 | 8.6* | 1 | 3
CC(=O)Cc1nsc(NC(=O)c2cccc(F)c2)n1 | -1 | 0 | 0 | 7
Cc1cccc(-n2cnc(C(=O)N3CCN(C)CC3)c2)n1 | 0 | 1 | 0 | 1
N#Cc1nc(COc2ccccc2)oc1N1CCN(Cc2ccccc2)CC1 | 2 | 1 | 1 | 10
CCOc1ccccc1NC1=C(Cl)C(=O)N(Cc2ccccc2)C1=O | -1 | 11* | 0 | -8
O=C(Cc1ccccc1Cl)NNC(=O)Nc1ccccc1 | 4 | 3 | 0 | 0
Cc1cccn2c(=O)c(C=Nc3ccc(Cl)cc3)c(NCCO)nc12 | 23 | 2 | 0 | 1
Cc1csc(NC(=O)c2c(O)c3c(n(CC(C)C)c2=O)CCCC3)n1 | 3 | 2 | 1 | 55*
CN(C)c1ccc(N=Nc2ccc(S(=O)(=O)O)cc2)c2ccccc12 | -2 | 10* | -1 | 1
Cc1nn(CC(=O)OCCOc2ccc(Br)cc2)c(C)c1[N+](=O)[O-] | 0 | 2 | 0 | 61*
Cc1sc(NC(=O)c2ccccc2)c(C(=O)c2ccccc2)c1C | -3 | 11* | -3 | -9
COC(=O)c1c(NC(=O)/C=C/C(=O)O)sc(Cc2ccccc2)c1C | 1 | 4 | 0 | 10
O=C(O)CC(NC(=O)c1sc2ccccc2c1Cl)c1ccc(OC2CCCC2)cc1 (stereo not drawn) | 0 | 9.6* | 0 | -13
N#CCC(CNc1ncc(C(F)(F)F)cc1Cl)OC(=O)c1ccc(Cl)cc1Cl (stereo not drawn) | 6 | 9.6* | 1 | -4
CCc1nn2c(N)c(/C=C3\C=Nc4ccccc43)c(=O)nc2s1 | -9 | 3 | -1 | 31*
SMILES | ABCG2 block | RAM network inh | ABCB1 inh | Arbovirus inh
CC(C)Cc1nc(N2CCN(C(=O)c3ccco3)CC2)c(C#N)c2c1CCC2 | 3 | 9.2* | 1 | -10
O=C(/C=C/c1cccc([N+](=O)[O-])c1)NCCSCc1c(Cl)cccc1Cl | 18 | 9.7* | 2 | 0
COc1cc(OC)c(-c2c3cc(O)c(=O)cc-3oc3cc(O)c(O)cc23)cc1OC | 0 | 10* | 0 | -17
Cc1ccc(-n2c(O)c(C=Nc3ccccc3-c3n[nH]c(=S)[nH]c3=O)c3ccccc3c2=O)c(C)c1 | -4 | 11* | 0 | 21
CC(C)OC(=O)c1c(NC(=O)c2cccs2)sc2c1CCCC2 | 3 | 5 | 0 | 6
O=C(O)c1ccccc1N/N=C\c1ccnc2ccccc12 | 5 | 2 | 1 | 31*
CC(C)Cn1c2c(c(O)c(C(=O)Nc3nccs3)c1=O)CCCC2 | 5 | 3 | 1 | 37*
